{
  "source": "ChEMBL document CHEMBL1136962",
  "about": "“Galactosyl prodrug of ketorolac: synthesis, stability, and pharmacological and pharmacokinetic evaluations” (J Med Chem, 2009)",
  "key": {"[1]": {"assay": "Chemical stability assessed as hydrolysis half life in 0.1N HCl at pH 1", "format": "physicochemical", "in_short": "(§1)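 Solutions of 100 µg/mL (ketorolac tris salt at 90.5 µg/mL) held at 37 °C for 24 h in 0.1 N HCl (pH 1), phosphate buffer pH 7.4 or 8.0, or plasma. Samples taken hourly; plasma samples extracted with acetonitrile (1:2) and centrifuged. Remaining ester measured by HPLC diode array at 313 nm. Pseudo-first-order t1/2 from log plots over time; mean ± SEM.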"}, "[2]": {"assay": "Chemical stability assessed as hydrolysis half life in phosphate buffer at pH 7.4", "format": "physicochemical", "in_short": "as §1"}, "[3]": {"assay": "Chemical stability assessed as hydrolysis half life in phosphate buffer at pH 8.0", "format": "physicochemical", "in_short": "as §1"}, "[4]": {"assay": "Stability in rat plasma assessed as half life", "format": "ADME, cell-free", "in_short": "as §1"}, "Mus musculus [5]": {"tested_on": "Mus musculus", "assay": "Analgesic activity against acetic acid-induced writhing in po dosed Swiss mouse administered 1 hr before acetic acid challenge measured after 5 mins for 20 mins", "format": "functional, organism-based", "in_short": "(§2)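 Male Swiss mice (20-25 g), fasted overnight, water allowed, six per group. Oral dosing with CMC vehicle given 1 h before ip 0.6% acetic acid or ip magnesium sulfate 120 mg/kg. Abdominal constriction, trunk turning and hind-leg extension counted: for acetic acid over 20 min starting 5 min post-injection, for MgSO4 over 5 min. Mean ± SEM.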"}, "Mus musculus [6]": {"tested_on": "Mus musculus", "assay": "Analgesic activity against magnesium sulfate-induced writhing in po dosed Swiss mouse administered 1 hr before magnesium sulfate challenge measured for 5 mins", "format": "functional, organism-based", "in_short": "as §2"}, "Mus musculus [7]": {"tested_on": "Mus musculus", "assay": "Antiinflammatory activity in Swiss mouse assessed as reduction in carrageenan-induced hind paw edema at 0.1 mg/kg, po administered 1 hr before carrageenan challenge", "format": "functional, organism-based", "parameters": "dose 0.1 mg/kg", "in_short": "(§3)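 Male Swiss mice, six per group, dosed orally (CMC vehicle) 1 h before subplantar injection of 50 µL of 1% λ-carrageenan in saline into the right hind paw. Paw volume read by plethysmometer at intervals up to 96 h. Edema taken as volume minus basal volume measured just before injection. Mean ± SEM.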"}, "Mus musculus [8]": {"tested_on": "Mus musculus", "assay": "Antiinflammatory activity in Swiss mouse assessed as reduction in carrageenan-induced hind paw edema at 10 mg/kg, po administered 1 hr before carrageenan challenge measured after 48 hrs", "format": "functional, organism-based", "parameters": "dose 10 mg/kg", "in_short": "as §3"}, "Mus musculus [9]": {"tested_on": "Mus musculus", "assay": "Gastrointestinal toxicity in fasted Swiss mouse assessed ulcer index at 0.1 mg/kg, po after 4 hrs", "format": "organism-based", "parameters": "dose 0.1 mg/kg, route oral", "details": "in vivo", "in_short": "(§4)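 Male Swiss mice, fasted 16-18 h, n = 6 per group, dosed orally (vehicle 0.5% CMC). Killed 4 h later; stomach opened along greater curvature, rinsed with saline and examined under magnifier. Scoring: irritation 1, lesions 1-3 mm 5, lesions >3 mm 10. Gastric lesion score and ulcer number given as mean ± SEM.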"}, "[10]": {"assay": "Half life in Wistar rat at 0.1 mg/kg, po", "format": "ADME, organism-based", "parameters": "dose 0.1 mg/kg, route oral", "details": "in vivo", "in_short": "(§5)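 Male Wistar rats (200 ± 20 g), single oral dose; killed by decapitation at […], at least three rats per time point, each measured in triplicate. Plasma deproteinized with acetonitrile, centrifuged, organic phase analyzed by C18 HPLC at 313 nm with tolmetine internal standard. Calibration 0.1-100 µg/mL in drug-free matrix. Parameters taken from semilog concentration-time plots.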"}, "[11]": {"assay": "Tmax in Wistar rat at 0.1 mg/kg, po", "format": "ADME, organism-based", "parameters": "dose 0.1 mg/kg, route oral", "details": "in vivo", "in_short": "as §5"}, "[12]": {"assay": "Cmax in Wistar rat at 0.1 mg/kg, po", "format": "ADME, organism-based", "parameters": "dose 0.1 mg/kg, route oral", "details": "in vivo", "in_short": "as §5"}, "[13]": {"assay": "AUC (0 to 6 hrs) in Wistar rat at 0.1 mg/kg, po", "format": "ADME, organism-based", "parameters": "time < 6 hr, dose 0.1 mg/kg, route oral", "details": "plasma", "in_short": "as §5"}, "Rattus norvegicus [14]": {"tested_on": "Rattus norvegicus", "assay": "AUMC (0 to 6 hrs) in Wistar rat at 0.1 mg/kg, po", "format": "ADME, organism-based", "parameters": "dose 0.1 mg/kg, route oral", "details": "in vivo", "in_short": "as §5"}, "[15]": {"assay": "Mean residence time in Wistar rat assessed as time required for 63.2% of administered dose to be eliminated at 0.1 mg/kg, po", "format": "ADME, organism-based", "parameters": "dose 0.1 mg/kg, route oral", "details": "in vivo", "in_short": "as §5"}, "[16]": {"assay": "Systemic clearance in Wistar rat at 0.1 mg/kg, po", "format": "ADME, organism-based", "parameters": "dose 0.1 mg/kg, route oral", "details": "in vivo", "in_short": "as §5"}, "[17]": {"assay": "Elimination half life in Wistar rat at 0.1 mg/kg, po", "format": "ADME, organism-based", "parameters": "dose 0.1 mg/kg, route oral", "details": "in vivo, read-out: beta t1/2 (converted)", "in_short": "as §5"}, "Mus musculus [18]": {"tested_on": "Mus musculus", "assay": "Analgesic activity against acetic acid-induced writhing in Swiss mouse at 0.163 mg/kg, po administered 1 hr before acetic acid challenge measured after 5 mins for 20 mins", "format": "functional, organism-based", "parameters": "dose 0.163 mg/kg", "in_short": "as §2"}, "Mus musculus [19]": {"tested_on": "Mus musculus", "assay": "Gastrointestinal toxicity in fasted Swiss mouse assessed ulcer index at 0.163 mg/kg, po after 4 hrs", "format": "organism-based", "parameters": "dose 0.163 mg/kg, route oral", "details": "in vivo", "in_short": "as §4"}, "Rattus norvegicus [20]": {"tested_on": "Rattus norvegicus", "assay": "Half life in Wistar rat assessed as ketorolac release at 0.163 mg/kg, po", "format": "ADME, organism-based", "parameters": "dose 0.163 mg/kg, route oral", "details": "in vivo", "in_short": "as §5"}, "Rattus norvegicus [21]": {"tested_on": "Rattus norvegicus", "assay": "Tmax in Wistar rat assessed as ketorolac release at 0.163 mg/kg, po", "format": "ADME, organism-based", "parameters": "dose 0.163 mg/kg, route oral", "details": "in vivo", "in_short": "as §5"}, "Rattus norvegicus [22]": {"tested_on": "Rattus norvegicus", "assay": "Cmax in Wistar rat assessed as ketorolac release at 0.163 mg/kg, po", "format": "ADME, organism-based", "parameters": "dose 0.163 mg/kg, route oral", "details": "in vivo", "in_short": "as §5"}, "Rattus norvegicus [23]": {"tested_on": "Rattus norvegicus", "assay": "AUC (0 to 6 hrs) in Wistar rat assessed as ketorolac release at 0.163 mg/kg, po", "format": "ADME, organism-based, Plasma", "parameters": "time < 6 hr, dose 0.163 mg/kg, route oral", "details": "in vivo", "in_short": "as §5"}, "Rattus norvegicus [24]": {"tested_on": "Rattus norvegicus", "assay": "AUMC (0 to 6 hrs) in Wistar rat assessed as ketorolac release at 0.163 mg/kg, po", "format": "ADME, organism-based", "parameters": "dose 0.163 mg/kg, route oral", "details": "in vivo", "in_short": "as §5"}, "Rattus norvegicus [25]": {"tested_on": "Rattus norvegicus", "assay": "Mean residence time in Wistar rat assessed as time required for 63.2% of administered dose to be eliminated as ketorolac at 0.163 mg/kg, po", "format": "ADME, organism-based", "parameters": "dose 0.163 mg/kg, route oral", "details": "in vivo", "in_short": "as §5"}, "Rattus norvegicus [26]": {"tested_on": "Rattus norvegicus", "assay": "Systemic clearance in Wistar rat assessed as ketorolac release at 0.163 mg/kg, po", "format": "ADME, organism-based", "parameters": "dose 0.163 mg/kg, route oral", "details": "in vivo", "in_short": "as §5"}, "Rattus norvegicus [27]": {"tested_on": "Rattus norvegicus", "assay": "Elimination half life in Wistar rat assessed as ketorolac release at 0.163 mg/kg, po", "format": "ADME, organism-based", "parameters": "dose 0.163 mg/kg, route oral", "details": "in vivo", "in_short": "as §5"}},
  "note": "The source made the active and inactive calls. The rule behind the calls is not given here.",
  "data": [
    {"smiles": "O=C(c1ccccc1)c1ccc2n1CCC2C(=O)O", "note": "(stereo not drawn) [KETOROLAC]", "values": [
      {"measurement": "half-life", "setting": "[1]", "value": "> 4", "unit": "h"},
      {"measurement": "half-life", "setting": "[2]", "value": "> 4", "unit": "h"},
      {"measurement": "half-life", "setting": "[3]", "value": "> 4", "unit": "h"},
      {"measurement": "half-life", "setting": "[4]", "value": "> 4", "unit": "h"},
      {"measurement": "Activity", "setting": "Mus musculus [5]", "value": "Dose-dependent effect"},
      {"measurement": "Activity", "setting": "Mus musculus [6]", "value": "Dose-dependent effect"},
      {"measurement": "Activity", "setting": "Mus musculus [7]", "value": "inactive"},
      {"measurement": "Activity", "setting": "Mus musculus [8]", "value": "Active"},
      {"measurement": "UI", "setting": "Mus musculus [9]", "value": 10},
      {"measurement": "half-life", "setting": "[10]", "value": 1.65, "unit": "h"},
      {"measurement": "Tmax", "setting": "[11]", "value": 1, "unit": "h"},
      {"measurement": "Cmax", "setting": "[12]", "value": 400, "unit": "ng/mL"},
      {"measurement": "AUC(0-t) at 6 h", "setting": "[13]", "value": 855, "unit": "ng·h/mL"},
      {"measurement": "AUMC", "setting": "Rattus norvegicus [14]", "value": 3300, "unit": "ng·h/mL"},
      {"measurement": "MRT", "setting": "[15]", "value": 3.1, "unit": "h"},
      {"measurement": "CL/F", "setting": "[16]", "value": 1.57, "unit": "mL/min"},
      {"measurement": "half-life", "setting": "[17]", "value": 1.99, "unit": "h"}
    ]},
    {"smiles": "O=C(c1ccccc1)c1ccc2n1CC[C@@H]2C(=O)OC[C@H]1OC(O)[C@H](O)[C@@H](O)[C@H]1O", "note": "(stereo partly drawn)", "values": [
      {"measurement": "half-life", "setting": "[1]", "value": 2.1, "unit": "h"},
      {"measurement": "half-life", "setting": "[2]", "value": "> 4", "unit": "h"},
      {"measurement": "half-life", "setting": "[3]", "value": "> 4", "unit": "h"},
      {"measurement": "half-life", "setting": "[4]", "value": 1.5, "unit": "h"},
      {"measurement": "Activity", "setting": "Mus musculus [5]", "value": "Dose-dependent effect"},
      {"measurement": "Activity", "setting": "Mus musculus [18]", "value": "Active"},
      {"measurement": "Activity", "setting": "Mus musculus [6]", "value": "Dose-dependent effect"},
      {"measurement": "UI", "setting": "Mus musculus [19]", "value": 1},
      {"measurement": "t1/2", "setting": "Rattus norvegicus [20]", "value": 5.23, "unit": "h"},
      {"measurement": "Tmax", "setting": "Rattus norvegicus [21]", "value": 1, "unit": "h"},
      {"measurement": "Cmax", "setting": "Rattus norvegicus [22]", "value": 240, "unit": "ng/mL"},
      {"measurement": "AUC", "setting": "Rattus norvegicus [23]", "value": 935, "unit": "ng·h/mL"},
      {"measurement": "AUMC", "setting": "Rattus norvegicus [24]", "value": 5600, "unit": "ng·h/mL"},
      {"measurement": "MRT", "setting": "Rattus norvegicus [25]", "value": 4.5, "unit": "h"},
      {"measurement": "CL", "setting": "Rattus norvegicus [26]", "value": 80.36, "unit": "mL/h"},
      {"measurement": "beta t1/2", "setting": "Rattus norvegicus [27]", "value": 2.4, "unit": "h"}
    ]}
  ]
}
